In ChEMBL document CHEMBL1153083, “Antiprotozoal, anticancer and antimicrobial activities of dihydroartemisinin acetal dimers and monomers” (Bioorg Med Chem, 2009):
Active and inactive are the calls of the source. The rule behind the calls is not given here.

Columns and labels:
Plasmodium falciparum [1] = assay: Antiplasmodial activity against Plasmodium falciparum D6 infected in RBCs by parasitic LDH release assay; assay type: functional, organism-based
Outline: (§1)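 Infected erythrocytes at 2% parasitemia and 2% hematocrit, in RPMI 1640 with 10% human serum and amikacin 60 μg/mL, were exposed to serial dilutions under N2/O2/CO2 (90:5:5) at 37°C for 72 h. LDH was read with Malstat reagent (30 min), then NBT/PES in the dark (60 min), stopped with 5% acetic acid, at 650 nm. IC50 came from percent growth dose-response curves.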

[2] = Selectivity index, ratio of TC50 for african green monkey (Cercopithecus aethiops) Vero cells to IC50 for Plasmodium falciparum D6; assay type: toxicity, cell-based
Plasmodium falciparum [3] = assay: Antiplasmodial activity against Plasmodium falciparum W2 infected in RBCs by parasitic LDH release assay; assay type: functional, organism-based; outline: as §1
[4] = Selectivity index, ratio of TC50 for african green monkey (Cercopithecus aethiops) Vero cells to IC50 for Plasmodium falciparum W2; assay type: toxicity, cell-based
Leishmania donovani = assay: Antileishmanial activity against Leishmania donovani promastigotes after 48 hrs by alamar blue assay; assay type: functional, organism-based
SK-MEL = assay: Cytotoxicity against human SK-MEL cells after 48 hrs by neutral red assay; assay type: functional, cell-based
Outline: (§2)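 Cells seeded at 25,000 per well and incubated 24 h, then exposed to samples for 48 h. Viable cells were counted by neutral red, with DMSO as vehicle control. IC50 or TC50 values were derived from logarithmic plots of growth inhibition versus concentration.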

KB = assay: Cytotoxicity against human KB cells after 48 hrs by neutral red assay; assay type: functional, cell-based; conditions: Homo sapiens, KB, 48 h; read-out: IC50; outline: as §2
BT-549 = assay: Cytotoxicity against human BT549 cells after 48 hrs by neutral red assay; assay type: functional, cell-based; outline: as §2
SK-OV-3 = assay: Cytotoxicity against human SKOV3 cells after 48 hrs by neutral red assay; assay type: functional, cell-based; conditions: sk-ov-3; outline: as §2
[5] = Toxicity against african green monkey Vero cells after 48 hrs by neutral red assay; assay type: cell-based; conditions: chlorocebus sabaeus, Vero cells; read-out: TC50; outline: as §2
[6] = Toxicity against pig LLC-PK11 cells after 48 hrs by neutral red assay; assay type: cell-based, Sus scrofa; conditions: for CC50 at 48 h: LLC-PK11 cells, read-out: TC50; for TC50: llc-pk11, 48 h; outline: as §2
Candida albicans = assay: Antifungal activity against Candida albicans ATCC 90028 by modified CLSI/NCCLS method; assay type: functional, organism-based
Nakaseomyces glabratus = assay: Antifungal activity against Candida glabrata ATCC 90030 by modified CLSI/NCCLS method; assay type: functional, organism-based
Pichia kudriavzevii = assay: Antifungal activity against Candida krusei ATCC 6258 by modified CLSI/NCCLS method; assay type: functional, organism-based; conditions: Pichia kudriavzevii, ATCC 6258; read-out: IC50
Cryptococcus neoformans = assay: Antifungal activity against Cryptococcus neoformans ATCC 90113 by modified CLSI/NCCLS method; assay type: functional, organism-based
Aspergillus fumigatus = assay: Antifungal activity against Aspergillus fumigatus ATCC 90906 by modified CLSI/NCCLS method; assay type: functional, organism-based
Staphylococcus aureus = assay: Antibacterial activity against methicillin-resistant Staphylococcus aureus ATCC 43300 by modified CLSI/NCCLS method; assay type: functional, organism-based
[7] = test system: Mycobacterium intracellulare; assay: Antibacterial activity against Mycobacterium intracellular ATCC 23068 by Franzblau method; assay type: functional, organism-based
Escherichia coli = assay: Antibacterial activity against Escherichia coli ATCC 35218 by modified CLSI/NCCLS method; assay type: functional, organism-based
Pseudomonas aeruginosa = assay: Antibacterial activity against Pseudomonas aeruginosa ATCC 27853 by modified CLSI/NCCLS method; assay type: functional, organism-based
[8] = Toxicity against african green monkey Vero cells; assay type: cell-based; conditions: chlorocebus sabaeus; outline: as §2
[9] = Leishmania donovani, 48 h, read-out: IC50
[10] = Homo sapiens, SK-MEL, 48 h, read-out: IC50
[11] = Homo sapiens, BT-549, 48 h, read-out: IC50
[12] = Candida albicans, ATCC 90028, read-out: IC50
[13] = Aspergillus fumigatus, ATCC 90906, read-out: IC50

Row | Structure (SMILES) | IC50 (Plasmodium falciparum [1]) [nM] | selectivity ratio [2] | IC50 (Plasmodium falciparum [3]) [nM] | selectivity ratio [4] | IC90 (Leishmania donovani; Leishmania donovani, 48 h) [nM] | IC50 (Leishmania donovani; [9]) [nM] | IC50 (SK-MEL; [10]) [nM] | IC50 (KB) [nM] | IC50 (BT-549; [11]) [nM] | IC50 (SK-OV-3) | CC50 at 48 h [5] [nM] | CC50 at 48 h [6] [nM] | IC50 (Candida albicans; [12]) [nM] | IC50 (Nakaseomyces glabratus) | IC50 (Pichia kudriavzevii) [nM] | IC50 (Cryptococcus neoformans) [nM] | IC50 (Aspergillus fumigatus; [13]) [nM] | IC50 (Staphylococcus aureus) | IC50 [7] | IC50 (Aspergillus fumigatus) | further results
1 | C[C@H]1[C@@H](OCC(=O)CO[C@H]2O[C@@H]3O[C@@]4(C)CC[C@H]5[C@H](C)CC[C@@H]([C@H]2C)[C@@]35OO4)O[C@@H]2O[C@@]3(C)CC[C@H]4[C@H](C)CC[C@@H]1[C@@]24OO3 | 5.3 | 49 | 5.8 | 44 | 38500 | 7400 | 560 | 240 | 240 | Not Active | > 8030 | 100 | 2410 | Not Active | 880 | 880 | 32100 | Not Active | Not Active | – | –
2 | C[C@H]1[C@@H](OC/C=C\CO[C@H]2O[C@@H]3O[C@@]4(C)CC[C@H]5[C@H](C)CC[C@@H]([C@H]2C)[C@@]35OO4)O[C@@H]2O[C@@]3(C)CC[C@H]4[C@H](C)CC[C@@H]1[C@@]24OO3 | 6.3 | 113 | 6.1 | 116 | – | – | – | 320 | 1530 | Not Active | 180 | – | – | – | – | 24200 | – | Not Active | Not Active | Not Active | IC50 (Leishmania donovani): Not Active; IC90 (Leishmania donovani): inactive; IC50 (SK-MEL; sk-mel): Not Active; TC50 [6]: Non-toxic; IC50 (Candida albicans): Not Active; IC50 (Escherichia coli): Not Active; IC50 (Pseudomonas aeruginosa): Not Active
3 | C[C@H]1[C@@H](O)O[C@@H]2O[C@@]3(C)CC[C@H]4[C@H](C)CC[C@@H]1[C@@]24OO3 [ARTENIMOL] | 14.8 | 95 | 14.1 | 100 | – | 87900 | – | – | – | – | – | – | 880 | Not Active | 28100 | 280 | – | Not Active | Not Active | Not Active | CC50 [8]: 1410 nM; IC90 (Leishmania donovani): inactive
4 | CCN(CC)CCCC(C)Nc1ccnc2cc(Cl)ccc12 (configuration not stated) [CHLOROQUINE] | – | – | – | – | – | – | – | – | – | – | – | – | – | – | – | – | – | – | – | – | CC50 [8]: > 14900 nM
5 | C[C@H]1[C@@H](OCC(O)CO[C@H]2O[C@@H]3O[C@@]4(C)CC[C@H]5[C@H](C)CC[C@@H]([C@H]2C)[C@@]35OO4)O[C@@H]2O[C@@]3(C)CC[C@H]4[C@H](C)CC[C@@H]1[C@@]24OO3 (some centres not stated) | 11.2 | 34 | 3.8 | 100 | 47900 | 12800 | 8000 | 260 | 480 | Not Active | 5600 | 150 | 800 | Not Active | 400 | 320 | – | Not Active | Not Active | Not Active | –
6 | C=C[C@@H](CO[C@H]1O[C@@H]2O[C@@]3(C)CC[C@H]4[C@H](C)CC[C@@H]([C@H]1C)[C@@]24OO3)O[C@H]1O[C@@H]2O[C@@]3(C)CC[C@H]4[C@H](C)CC[C@@H]([C@H]1C)[C@@]24OO3 | 24.2 | 32 | 25.8 | 30 | 62800 | 20900 | 12900 | 270 | 2580 | Not Active | 430 | > 16100 | 1450 | – | – | 6440 | 16100 | Not Active | Not Active | – | IC50 (Escherichia coli): Not Active; IC50 (Pseudomonas aeruginosa): Not Active
7 | C[C@H]1[C@@H](OCC(CO[C@H]2O[C@@H]3O[C@@]4(C)CC[C@H]5[C@H](C)CC[C@@H]([C@H]2C)[C@@]35OO4)OS(C)(=O)=O)O[C@@H]2O[C@@]3(C)CC[C@H]4[C@H](C)CC[C@@H]1[C@@]24OO3 (some centres not stated) | 11.8 | 542 | 11.8 | 542 | 55500 | 22800 | – | 280 | – | Not Active | 2130 | – | 4270 | – | – | 1420 | – | Not Active | Not Active | Not Active | CC50 [8]: 6400 nM; IC50 (SK-MEL; sk-mel): Not Active; IC50 (BT-549; bt-549): Not Active; TC50 [6]: Non-toxic; IC50 (Escherichia coli): Not Active; IC50 (Pseudomonas aeruginosa): Not Active
8 | C[C@@H]1[C@H](O)[C@@H](C)/C=C/C=C/C=C/C=C/C=C/C=C/C=C/[C@H](O[C@@H]2O[C@H](C)[C@@H](O)[C@H](N)[C@@H]2O)C[C@@H]2O[C@](O)(C[C@@H](O)C[C@@H](O)[C@H](O)CC[C@@H](O)C[C@@H](O)CC(=O)O[C@H]1C)C[C@H](O)[C@H]2C(=O)O [AMPHOTERICIN B] | – | – | – | – | 400 | – | – | – | – | – | – | – | 370 | – | 850 | 780 | 1120 | – | – | – | IC50 (Nakaseomyces glabratus; Nakaseomyces glabratus, ATCC 90030, read-out: IC50): 460 nM
